# In paper PMC4687753 (Journal of the American Chemical Society, 2015):
# Entries after “also recorded” stand apart in the source; their conditions may differ. *1 amine or outer side, *2 acyl side, *3 side chain or, on linkers, in order; H or OH if unused. Where a SMILES comes first, the peptide text is derived from it. Bridges are numbered along the chain shown (N, C = ends). Roman numbers before positions name the chains, in order. [ ]: non-standard residue; d: D form. X2 = O=C(O)CCC(=O)N1C[C@H](N[*:2])[C@@H](C(=O)[*:1])C1; X1 = O=C([C@H]1CCC[C@@H]1N[*:1])[*:2]; S5 = C=CCCC[C@](C)(N)C(=O)O
# Experiments:
# [1] = system: wild-type mouse embryonic fibroblasts (MEFs); assay: Cytochrome c release assay, permeabilized cells; type: cell-based; details: digitonin-permeabilized wt MEFs, 10 μM peptide, 1 hour, western blot
# [2] = system: bax−/−/bak−/− mouse embryonic fibroblasts (MEFs); assay: Cytochrome c release assay, permeabilized cells; type: cell-based; details: digitonin-permeabilized bax−/−/bak−/− MEFs, 10 μM peptide, 1 hour, western blot
# MEFs = assay: Cell killing assay; type: cell-based, mouse; details: 10 μM, 24 hours, CellTiter-Glo, two independent experiments
# In short: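 Mouse embryonic fibroblasts kept in DME KELSO medium with 10% FBS, 250 μM L-asparagine and 50 μM 2-mercaptoethanol. Given 10 μM test compound or DMSO for 24 h. Viability measured by CellTiter-Glo luminescence (intracellular ATP) relative to DMSO; mean ± SD of two independent experiments.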
# MDA-MB-231 = assay: Cell killing assay; type: cell-based; details: MDA-MB-231 (mammary), 10 μM, 24 hours, CellTiter-Glo, two independent experiments
# MDA-MB-468 = assay: Cell killing assay; type: cell-based; details: MDA-MB-468 (mammary), 10 μM, 24 hours, CellTiter-Glo, two independent experiments
# LIM-2405 = assay: Cell killing assay; type: cell-based; details: LIM-2405 (colon), 10 μM, 24 hours, CellTiter-Glo, two independent experiments
# In short: (§1)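 Human tumour lines grown in RPMI with 10% FBS. Seeded at 1.5×10³ cells/well, then washed with serum-free medium after 24 h. Exposed to 10 μM test compound or DMSO in serum-free medium for 2 h, then FBS added to 10% final, for 24 h total exposure. Viability read as CellTiter-Glo luminescence (intracellular ATP) relative to DMSO; mean ± SD of two independent experiments.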
# SW480 = assay: Cell killing assay; type: cell-based; details: SW480 (colon), 10 μM, 24 hours, CellTiter-Glo, two independent experiments
# In short: as §1
# A549 = assay: Cell killing assay; type: cell-based; details: A549 (lung), 10 μM, 24 hours, CellTiter-Glo, two independent experiments
# In short: as §1
# [3] = system: unpermeabilized U937 cells; assay: Cytochrome c release assay, unpermeabilized cells; type: cell-based; details: unpermeabilized U937, 10 μM peptide, 3 hours at 37°C, western blot
# U937 lymphoma cells = details: CellTiter-Glo; for effect of caspase inhibitor Q-VD-OPh on loss of U937 viability: 50 μM Q-VD-OPh, 2 hours; for cell viability relative to DMSO control: U937, 10 μM, 24 hours, two independent experiments; for U937 cell viability after 2 hours of treatment: titration, 2 hours serum-free, absence of caspase inhibitor
# proteinase K = proteinase K (Parengyodontium album, UniProt P06873); assay: Protease susceptibility assay; details: same conditions as t1/2
# Bcl-xL = Bcl-xL (Homo sapiens, UniProt Q07817); assay: SPR solution competition assay; type: binding
# Mcl-1 = Mcl-1 (Homo sapiens, UniProt Q07820); assay: SPR solution competition assay; type: binding
# Bcl-2 = Bcl-2 (Homo sapiens, UniProt P10415); assay: SPR solution competition assay; type: binding
# Sequence of Bcl-2 (P10415 1-217 limits assumed): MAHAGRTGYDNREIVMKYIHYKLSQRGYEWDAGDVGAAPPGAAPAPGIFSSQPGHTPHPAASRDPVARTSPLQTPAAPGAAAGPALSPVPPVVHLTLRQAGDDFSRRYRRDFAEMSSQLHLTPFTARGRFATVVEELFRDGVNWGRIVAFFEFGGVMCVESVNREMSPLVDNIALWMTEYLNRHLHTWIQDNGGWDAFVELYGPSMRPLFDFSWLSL
# Sequence of proteinase K (P06873 106-384, species assumed): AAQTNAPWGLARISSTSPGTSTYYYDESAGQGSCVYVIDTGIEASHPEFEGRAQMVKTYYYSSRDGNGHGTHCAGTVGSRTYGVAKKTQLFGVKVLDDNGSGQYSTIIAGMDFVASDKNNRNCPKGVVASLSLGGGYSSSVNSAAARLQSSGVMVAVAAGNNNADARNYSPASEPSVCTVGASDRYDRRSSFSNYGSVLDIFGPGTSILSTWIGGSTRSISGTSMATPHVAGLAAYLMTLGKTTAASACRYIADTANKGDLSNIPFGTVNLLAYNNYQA
# Sequence of Mcl-1 (Q07820 171-327 limits assumed): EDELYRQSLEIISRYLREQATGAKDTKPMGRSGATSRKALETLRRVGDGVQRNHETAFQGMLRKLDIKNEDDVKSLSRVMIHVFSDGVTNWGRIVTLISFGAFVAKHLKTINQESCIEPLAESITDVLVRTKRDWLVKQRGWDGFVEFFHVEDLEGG
# Sequence of Bcl-xL (Q07817 1-209 limits assumed, species assumed): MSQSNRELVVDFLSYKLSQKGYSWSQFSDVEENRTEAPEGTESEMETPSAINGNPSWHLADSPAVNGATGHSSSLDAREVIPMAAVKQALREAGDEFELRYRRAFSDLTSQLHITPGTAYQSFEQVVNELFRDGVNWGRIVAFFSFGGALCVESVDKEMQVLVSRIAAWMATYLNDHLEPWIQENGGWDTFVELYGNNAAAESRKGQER
IC50 (Bcl-xL),IC50 (Mcl-1),IC50 (Bcl-2),Compound,cytochrome c release from pellet fraction to soluble cytosolic fraction [1],cytochrome c release from pellet fraction to soluble cytosolic fraction [2],cell viability relative to DMSO control (MEFs),cell viability relative to DMSO control (MDA-MB-231),cell viability relative to DMSO control (MDA-MB-468),cell viability relative to DMSO control (LIM-2405),cell viability relative to DMSO control (SW480),cell viability relative to DMSO control (A549),location of cytochrome c after treatment of intact cells [3],effect of caspase inhibitor Q-VD-OPh on loss of U937 viability (U937 lymphoma cells),cell viability relative to DMSO control (U937 lymphoma cells),U937 cell viability after 2 hours of treatment (U937 lymphoma cells),increase in half-life relative to the stapled peptide α-1 (proteinase K),increase in half-life relative to α-Bim (proteinase K)
,,,CC[C@H](C)[C@H](NC(C)=O)C(=O)N[C@H]1CCC[C@@H]1C(=O)N[C@H](C(=O)N[C@@H](C)C(=O)N[C@@H](CCC(N)=O)C(=O)N[C@H]1CN(C(=O)CCC(=O)O)C[C@@H]1C(=O)N[C@@H](CC(C)C)C(=O)N[C@@H](CCCNC(=N)N)C(=O)N[C@@]1(C)CCC/C=C\CCC[C@@](C)(C(=O)N[C@@H](Cc2ccccc2)C(=O)N[C@@H](CC(N)=O)C(=O)N[C@H]2CCC[C@@H]2C(=O)N[C@@H](Cc2ccc(O)cc2)C(=O)N[C@@H](Cc2ccc(O)cc2)C(=O)N[C@@H](C)C(=O)N[C@@H](CCCNC(=N)N)C(=O)N[C@@H](CCCNC(=N)N)C(N)=O)NC(=O)[C@H](CC(=O)O)NC(=O)CNC(=O)[C@H]([C@@H](C)CC)NC1=O)[C@@H](C)CC [α/β-1] (I: LR[S5]IGD[S5]FN[X1]YYARR-NH2 / II: Ac-I[X1]IAQ; staple (Z) I:3-I:7; linker I:N-II:C via X2),able to induce cytochrome c release,but not in bax^−/−/bak^−/− MEFs,essentially no effect,no significant cell death,no significant cell death,no significant cell death,no significant cell death,no significant cell death,most of the cytochrome c was present in the soluble fraction,attenuated by Q-VD-OPh,potently impacted U937 lymphoma cell viability,significant reduction in cell viability,> 90 fold,> 500 fold
,,,"CC[C@H](C)[C@H](NC(C)=O)C(=O)N[C@@H](Cc1c[nH]c2ccccc12)C(=O)N[C@H](C(=O)N[C@@H](C)C(=O)N[C@@H](CCC(N)=O)C(=O)N[C@@H](CCC(=O)O)C(=O)N[C@@H](CC(C)C)C(=O)N[C@@H](CCCNC(=N)N)C(=O)N[C@@]1(C)CCC/C=C\CCC[C@@](C)(C(=O)N[C@@H](Cc2ccccc2)C(=O)N[C@@H](CC(N)=O)C(=O)N[C@@H](C)C(=O)N[C@@H](Cc2ccc(O)cc2)C(=O)N[C@@H](Cc2ccc(O)cc2)C(=O)N[C@@H](C)C(=O)N[C@@H](CCCNC(=N)N)C(=O)N[C@@H](CCCNC(=N)N)C(N)=O)NC(=O)[C@H](CC(=O)O)NC(=O)CNC(=O)[C@H]([C@@H](C)CC)NC1=O)[C@@H](C)CC [α-1, reference compound]",,,essentially no effect,no significant cell death,no significant cell death,no significant cell death,no significant cell death,no significant cell death,,attenuated by Q-VD-OPh,efficiently killing U937 lymphoma cells,significant reduction in cell viability,,~ 6 fold
80 nM,4 nM,189 nM,C=CCCC[C@](C)(NC(=O)[C@H](CC(=O)O)NC(=O)CNC(=O)[C@@H](NC(=O)[C@](C)(CCCC=C)NC(=O)[C@H](CCCNC(=N)N)NC(=O)[C@H](CC(C)C)NC(=O)[C@H](CCC(=O)O)NC(=O)[C@H](CCC(N)=O)NC(=O)[C@H](C)NC(=O)[C@@H](NC(=O)[C@H](Cc1c[nH]c2ccccc12)NC(=O)[C@@H](NC(C)=O)[C@@H](C)CC)[C@@H](C)CC)[C@@H](C)CC)C(=O)N[C@@H](Cc1ccccc1)C(=O)N[C@@H](CC(N)=O)C(=O)N[C@@H](C)C(=O)N[C@@H](Cc1ccc(O)cc1)C(=O)N[C@@H](Cc1ccc(O)cc1)C(=O)N[C@@H](C)C(=O)N[C@@H](CCCNC(=N)N)C(=O)N[C@@H](CCCNC(=N)N)C(N)=O [α-1-LIN],,,,,,,,,,,,,,
,,,CC[C@H](C)[C@H](NC(C)=O)C(=O)N[C@H]1CCC[C@@H]1C(=O)N[C@H](C(=O)N[C@@H](C)C(=O)N[C@@H](CCC(N)=O)C(=O)N[C@H]1CN(C(=O)CCC(=O)O)C[C@@H]1C(=O)N[C@@H](CC(C)C)C(=O)N[C@@H](CCCNC(=N)N)C(=O)N[C@H]1CCC[C@@H]1C(=O)N[C@H](C(=O)NCC(=O)N[C@@H](CC(=O)O)C(=O)N[C@H]1CCC[C@@H]1C(=O)N[C@@H](Cc1ccccc1)C(=O)N[C@@H](CC(N)=O)C(=O)N[C@H]1CCC[C@@H]1C(=O)N[C@@H](Cc1ccc(O)cc1)C(=O)N[C@@H](Cc1ccc(O)cc1)C(=O)N[C@@H](C)C(=O)N[C@@H](CCCNC(=N)N)C(=O)N[C@@H](CCCNC(=N)N)C(N)=O)[C@@H](C)CC)[C@@H](C)CC [α/β-2] (I: LR[X1]IGD[X1]FN[X1]YYARR-NH2 / II: Ac-I[X1]IAQ; linker I:N-II:C via X2),Slightly less cytochrome c release; also recorded: able to induce cytochrome c release,but not in bax^−/−/bak^−/− MEFs,,,,,,,cytochrome c exclusively in the pellet,,,,,
